Published values of several laboratories.
Protocols differ between the studies behind these lines.
CHEK2 I157T: Serine/threonine-protein kinase Chk2 (CHEK2, Homo sapiens, UniProt O96017, I157T)
WNK4: Serine/threonine-protein kinase WNK4 (WNK4, Homo sapiens, UniProt Q96J92)
SLC6A2: Sodium-dependent noradrenaline transporter (SLC6A2, Homo sapiens, UniProt P23975)
CECR2: Chromatin remodeling regulator CECR2 (CECR2, Homo sapiens, UniProt Q9BXF3)

Structure (SMILES)	target	assay	system	setting	quantity	result
CC(C)(C)c1nc2c(s1)c1nc(N)ncc1c1ccc(NS(=O)(=O)c3c(F)cccc3F)c(F)c12	Mitotic checkpoint serine/threonine-protein kinase BUB1 beta (BUB1B, Homo sapiens, UniProt O60566)	enzyme activity, inhibitor, radiometric		1 µM	remaining activity	89%
Cc1cc(NC(=O)c2cccc3cc(-c4cccc5[nH]nc(N)c45)ccc23)ccc1F	CHEK2 I157T	enzyme activity, inhibitor		0.1 µM	activity vs control	72%
Nc1ncnc2occ(-c3ccc(NC(=O)Nc4cc(C(F)(F)F)ccc4F)cc3)c12	WNK4	cell-free assay, inhibitor		20 µM	remaining signal	17%
Clc1ccc(C(c2ccccc2)c2nnnn2CCCN2CCC(Cc3ccccc3)CC2)cc1 (centres unmarked)	SLC6A2	transporter uptake, inhibitor	HEK293	1 µM	inhibition	93.4%
CCCOc1ccc(OC)c(F)c1C(=O)c1ccc(C(=O)N[C@@H]2CNC[C@H]2NC(=O)c2ccc3[nH]ncc3c2)cc1	cAMP-dependent protein kinase catalytic subunit PRKX (PRKX, Homo sapiens, UniProt P51817)	enzyme activity, inhibitor		0.75 µM	remaining activity	4%
CC(=O)N[C@H]1CSSC[C@@H](C(=O)N[C@H](Cc2c[nH]c3ccccc23)C(N)=O)NC(=O)[C@@H](Cc2ccccc2)NC(=O)[C@H](CCCNC(=N)N)NC1=O	Melanocortin receptor 4 (MC4R, Homo sapiens, UniProt P32245)	cAMP, agonist	HEK293	3 min	Emax	0%
Fc1ccc(C(c2ccc(F)cc2)c2nnnn2CCCCN2CCN(Cc3ccccc3)CC2)cc1	SLC6A2	transporter uptake, inhibitor	HEK293	1 µM	inhibition	95%
Oc1ccc(-c2nc(-c3ccncc3)c(-c3ccc(F)cc3)[nH]2)cc1	CECR2	thermal stability, DSF		10 µM	ΔTm	1.3 °C
CNC(=O)c1cc(Oc2ccc(NC(=O)Nc3ccc(Cl)c(C(F)(F)F)c3)cc2)ccn1	CHEK2 I157T	enzyme activity, inhibitor		10 µM	inhibition	-1%
Cc1ccc(C(=O)Nc2ccc(CN3CCN(C)CC3)c(C(F)(F)F)c2)cc1C#Cc1cnc2cccnn12	WNK4	enzyme activity, inhibitor		23.5 nM	remaining activity	93%
c1ccc(CCCC2CCN(CCCn3nnnc3C(c3ccccc3)c3ccccc3)CC2)cc1	SLC6A2	transporter uptake, inhibitor	HEK293	1 µM	inhibition	84.9%
Cc1cc2c(cc1N1C(=O)c3cccc4c(Cl)ccc(c34)C1=O)n(C)c(=O)n2C	CECR2	thermal stability, DSF		10 µM	ΔTm	3.5 °C
Cc1cnc(Nc2ccc(OCCN3CCCC3)cc2)nc1Nc1cccc(S(=O)(=O)NC(C)(C)C)c1	CECR2	thermal stability, DSF		10 µM	ΔTm	0.12 °C
Clc1ccc(C(c2ccccc2)c2nnnn2CCCN2CCC(CCc3ccccc3)CC2)cc1 (centres unmarked)	SLC6A2	transporter uptake, inhibitor	HEK293	1 µM	inhibition	50.1%
